Compound activity as filed in PubChem BioAssay.
CHOP UPR activ: activators of apoptotic arm of unfolded protein response (CHOP) | AID 449763 | CHO-CHOP luciferase reporter, UPR activation, luminescence; percent of tunicamycin response over DMSO baseline | activation, % at 10 µM | 330,000 tested, 0.34% active;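 active means at 10 µM dose, activation of 40% or more, normalized to positive control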
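Assay system: CHO-CHOP cells, stable luciferase reporter of PERK-eIF2a-CHOP signalling / Buffer or medium: F12 plus 10% serum / Compound dosing: one dose, 10 µM in 0.5% DMSO / Times: 6 h compound treatment, 37 °C / Technique: luciferase luminescence / Read-out: % reporter activation, DMSO baseline versus tunicamycin full activation / Benchmarks: tunicamycin and DMSO controls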
Mdm2 MdmX PPI: inhibitors of human Mdm2/MdmX interaction; SaOS-2 split-luciferase Mdm2/MdmX complementation, luminescence; inhibition, % at 8 µM; 330,000 tested, 3% active; AID 485346;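 active means inhibition of at least 50% at 8 µM in the primary screen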
UBC13 inh: blocks human UBC13 polyubiquitin chain formation | P61088 | TR-FRET | inhibition, % at 20 µM | 330,000 tested, 0.47% active; in the data active means inhibition above about 45%, passing the limit was not always enough
XBP1 UPR activ: activators of adaptive arm of unfolded protein response (XBP1); 330,000 tested, 0.33% active; CHO-XBP1 luciferase reporter, IRE1-XBP1 UPR activation, luminescence; percent of tunicamycin response, DMSO as zero; activation, % at 20 µM;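 active means versus positive control, 20 µM dose yields 30% or more activation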
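Test system: CHO-XBP1 luciferase reporter cells | Buffer or medium: Serum-containing F12 medium, 10% FBS | Schedule: 6 h compound exposure at 37 °C, 5% CO2 | Detection: Steady-Glo luciferase glow luminescence, 10 min after reagent addition | Read-out basis: Activation, % of tunicamycin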
Apaf1 inhib: human Apaf-1 inhibition; reconstituted apoptosome caspase-3 activity, DEVD-Rh110 fluorescence; AID 489030; O14727; inhibition, % at 20 µM; 330,000 tested, 0.71% active; active means inhibition of at least 40% at 20 µM
Target sequence (O14727 whole entry, looked up): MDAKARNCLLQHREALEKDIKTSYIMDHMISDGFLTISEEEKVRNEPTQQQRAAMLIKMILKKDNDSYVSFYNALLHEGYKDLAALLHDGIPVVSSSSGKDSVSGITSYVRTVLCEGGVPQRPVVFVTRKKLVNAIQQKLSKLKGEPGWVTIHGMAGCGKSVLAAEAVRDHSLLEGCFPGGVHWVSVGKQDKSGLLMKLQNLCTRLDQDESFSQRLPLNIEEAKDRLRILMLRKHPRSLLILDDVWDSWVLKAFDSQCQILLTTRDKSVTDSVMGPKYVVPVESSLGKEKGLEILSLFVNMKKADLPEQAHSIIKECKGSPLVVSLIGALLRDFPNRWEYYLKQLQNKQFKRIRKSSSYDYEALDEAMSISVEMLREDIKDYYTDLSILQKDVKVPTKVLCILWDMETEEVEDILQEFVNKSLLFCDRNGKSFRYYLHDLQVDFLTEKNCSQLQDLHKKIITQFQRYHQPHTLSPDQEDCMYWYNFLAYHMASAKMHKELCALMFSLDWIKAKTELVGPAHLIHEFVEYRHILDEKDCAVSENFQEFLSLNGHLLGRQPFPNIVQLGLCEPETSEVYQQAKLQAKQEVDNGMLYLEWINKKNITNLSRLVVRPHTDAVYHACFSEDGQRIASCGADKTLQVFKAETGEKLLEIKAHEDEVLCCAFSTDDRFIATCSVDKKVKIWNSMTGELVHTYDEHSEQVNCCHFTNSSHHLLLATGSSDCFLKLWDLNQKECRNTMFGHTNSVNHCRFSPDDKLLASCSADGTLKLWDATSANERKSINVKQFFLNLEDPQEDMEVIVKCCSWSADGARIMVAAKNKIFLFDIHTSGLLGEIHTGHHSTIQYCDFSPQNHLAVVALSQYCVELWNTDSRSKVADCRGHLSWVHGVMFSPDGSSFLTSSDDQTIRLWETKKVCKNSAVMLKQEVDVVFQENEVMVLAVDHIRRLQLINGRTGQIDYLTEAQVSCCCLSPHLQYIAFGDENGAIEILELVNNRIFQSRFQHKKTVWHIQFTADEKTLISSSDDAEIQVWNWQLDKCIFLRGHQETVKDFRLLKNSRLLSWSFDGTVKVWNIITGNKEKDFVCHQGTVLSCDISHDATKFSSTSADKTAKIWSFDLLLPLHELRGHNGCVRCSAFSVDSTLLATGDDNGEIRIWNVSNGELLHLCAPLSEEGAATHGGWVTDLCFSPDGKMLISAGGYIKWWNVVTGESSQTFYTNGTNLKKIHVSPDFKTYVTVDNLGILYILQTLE
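Material: biochemical Apaf-1 apoptosome reconstitution. Medium: Hepes buffer, pH 7.5. Also added: cytochrome c activation, bis-DEVD rhodamine 110 substrate. Timing: 30 min compound preincubation, 50 min activation, room temperature. Measured by: rhodamine 110 fluorescence at Ex 480/Em 540 nm.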
Mdm2 MdmX conf: confirmation of human Mdm2/MdmX interaction inhibitors; inhibition, % at 8 µM; AID 489028; Mdm2-MdmX binding, luminescent assay; shares compounds with Mdm2 MdmX PPI; 10,000 tested, 55% active; in the data active means inhibition above about 40%
FLuc counter: inhibits full-length luciferase, flagging false Mdm2/MdmX hits; 6,200 tested, 77% active; SaOS-2 full-length luciferase counterscreen, luminescence; AID 504607; shares compounds with Mdm2 MdmX PPI; inhibition, % at 8 µM;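 active means mean inhibition at 8 µM reaching about 37%, which flags the compound as non-specific, limit read from the data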;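 further: p53-null SaOS-2 cells with luciferase driven by a doxycycline-inducible promoter; compound on cells about two nights before reading with doxycycline added after day one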
Large screens that a line does not name were inactive (follow-up assays come after a bar, where shown). Compounds with a hit are over-represented: about 4.1% of the library has one in this group of screens.

Oc1cc(NCc2ccc(Cl)cc2)cc2cccnc12	none
COc1cc(/C=C/C(=O)O)cc(S(=O)(=O)Nc2ccc(S(=O)(=O)N3CCCCC3)cc2)c1OC	none
Cc1ccccc1N1CCN(C2CCCN(C(=O)CCn3cnnn3)C2)CC1 (configuration not stated)	none
COc1ccc(/C(N)=N/OC(=O)CC2CCCCC2)cc1OC	Mdm2 MdmX PPI 67 | Mdm2 MdmX conf inactive
COc1ccc(C(=O)Nc2ccc(NC(=O)Cc3ccccc3)cn2)cc1	none
COc1ccc(-c2ccc(N(C)C)cc2)cc1[C@H]1[C@H]2C=CC[C@@H](C)[C@@H]2C(=O)N1Cc1ccccc1	none
COc1ccc(S(=O)(=O)Nc2cc(C)on2)cc1	none
O=C1/C(=C\c2ccco2)SC(=S)N1C1CCCCC1	none
NC(=O)c1ccsc1NC(=O)c1ccc([N+](=O)[O-])o1	Mdm2 MdmX PPI 56.6 | Mdm2 MdmX conf inactive
Cc1cccc(OCC(=O)NCc2ccccc2)c1	none
C/C(=N\NC(=O)c1cccc(N/N=C(\C)c2ccc([N+](=O)[O-])cc2)c1)c1ccc([N+](=O)[O-])cc1	Mdm2 MdmX PPI 69 | Mdm2 MdmX conf inactive
Cc1ccc2nc(NC(=O)C3CCN(S(=O)(=O)c4cc([N+](=O)[O-])ccc4Cl)CC3)sc2c1	Mdm2 MdmX PPI 66.7 | Mdm2 MdmX conf 67.2 | FLuc counter 47.0
O=C(N/N=C/c1c(O)ccc2ccccc12)c1ccc(CO)nc1	Mdm2 MdmX PPI 69 | Mdm2 MdmX conf 66 | FLuc counter 36
C#CCn1c(S(=O)(=O)Cc2ccccc2Cl)nc(-c2ccccc2)c1-c1ccccc1	Mdm2 MdmX PPI 73.3 | Mdm2 MdmX conf 47.0 | FLuc counter 84.4
CN(C(=O)CSc1nc2ccccc2o1)C1CCCCC1	none
CCC(=O)Nc1cccc(C(=O)/C=C/c2ccccc2)c1	Mdm2 MdmX PPI 95 | Mdm2 MdmX conf inactive | FLuc counter inactive
Cc1ccc(Cn2nnnc2CN2CCC(c3nc4ccc(Cl)cc4[nH]3)CC2)cc1	Mdm2 MdmX PPI 58.1 | Mdm2 MdmX conf inactive | FLuc counter 46.4
S=c1[nH]nc(C2CCCCC2)n1/N=C/c1ccc(Br)s1	none
C[C@@H]1CN([C@@H](C)CO)C(=O)Cc2cc(NC(=O)Nc3ccc(C(F)(F)F)cc3)ccc2O[C@@H]1CN(C)S(=O)(=O)c1ccc(Cl)cc1	Mdm2 MdmX PPI 94.0 | Mdm2 MdmX conf 52.8 | FLuc counter 37.6
O=C(CSC1=N/C(=C/c2ccco2)C(=O)N1c1ccc(OC(F)F)cc1)NC1CCS(=O)(=O)C1 (configuration not stated)	none
CCOC(=O)C1=C(NC(=S)NC(=O)c2ccccc2)c2ccccc2CC1C(C)C (configuration not stated)	Mdm2 MdmX PPI 96 | Mdm2 MdmX conf inactive
COc1ccc(-c2n[nH]c(C)c2-c2ccc(Cl)cc2)c(O)c1	none
Cc1onc(-c2ccccc2)c1C(=O)Nc1cc(C(F)(F)F)ccc1N1CCOCC1	none
CCCCCCCNC(=O)C1(CC2CC(c3ccccc3)=NO2)CCNCC1 (configuration not stated)	Mdm2 MdmX PPI 53.9 | Mdm2 MdmX conf inactive
CC1(C)COC(/C=C/c2cccc([N+](=O)[O-])c2)=N1	Mdm2 MdmX PPI 79 | Mdm2 MdmX conf 72 | FLuc counter 39
O=C(Nc1ccccc1Cl)C1CCCN(S(=O)(=O)c2cccc3cccnc23)C1 (configuration not stated)	none
Nc1c(-c2ccccc2)c(CSc2nc3ccccc3[nH]2)nn1-c1cccc(Cl)c1	Mdm2 MdmX PPI 61 | Mdm2 MdmX conf inactive
C=CCn1c(SCC(=O)N2CCc3ccccc3C2)nc2sc(C)c(C)c2c1=O	none
